# Laboratory results taken from paper PMC6839502 (Journal of Alzheimer's Disease, 2019).
# Where “and” joins values, the source holds several entries; their conditions need not be identical. Equal entries are not always repeated. Entries after “also recorded” stand apart in the source; their conditions may differ.
# How the values were obtained:
# CSF Aβ fragments = assay: CSF Aβ fragments, sAβPPα and sAβPPβ after multiple doses; type: in vivo, human; settings: healthy adults
# Procedure, shortened: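 Healthy adults (18–55 y), randomized double-blind placebo-controlled, oral QD for 14 days, fasted on Days 1, 7, and 14. Lumbar-puncture CSF was taken on Day –3 (B8271004) or Day 0 (B8271001) and on Day 15, 24 h post last dose. Total Aβ was measured by DELFIA (LLOQ 391.0 pg/mL). Ln change from baseline was analysed by ANCOVA with treatment as a fixed effect and ln baseline as covariate, then converted to percent change versus pooled placebo with 2-sided 80% CI.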
# plasma Aβ fragments = assay: Plasma Aβ fragments after single and multiple doses; type: in vivo, human; settings: 275 mg, on Day 1
# Procedure, shortened: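 Healthy adults, oral QD dosing versus placebo, Part B. Pre-dose blood was drawn on Days 1, 2, 4, 7, 10, and 14. Plasma Aβ1–40 was measured by DELFIA (LLOQ 12.1 pg/mL). Log change from baseline was analysed by mixed-model repeated measures: treatment, time, and their interaction as fixed effects, subject as random effect, and log baseline as covariate. Results were expressed as placebo-adjusted reduction.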
# CSF Aβ1–40 and Aβ1–42 = assay: Population PK/PD model of CSF Aβ1–40 and Aβ1–42; set-up: species or system human; settings: in approximately 50% of subjects, simulated
# Procedure, shortened: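 Population PK/PD model built on pooled data from both studies: CSF Aβ at baseline plus one steady-state trough value. Indirect-response model in which plasma drug concentration lowers the Aβ production rate. Population PK parameters were fixed. CSF turnover rates were fixed at 0.084/h (Aβ1–40) and 0.12/h (Aβ1–42), taken from a separate serial-CSF study.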
# BACE1 over BACE 2 = settings: fluorescence polarization (FP) assay; cited from earlier work
# Cathepsin D (Cat D) = settings: FP assay; cited from earlier work
# pigmented C57BL/6J mice = settings: long-term toxicology studies / 3 weeks of treatment in pigmented C57BL/6J mice; cited from earlier work
# dogs = settings: long-term toxicology / chronic dosing for up to 9 months; cited from earlier work
# hERG = settings: in vitro and in vivo preclinical safety and toxicology studies; cited from earlier work
# CYP3A4/5 = settings: in vitro experiments; ref data on file; cited from earlier work
compound,measurement,setting,value
C[C@H]1C[C@H]2CSC(N)=N[C@@]2(c2nc(NC(=O)c3ccc(OC(F)F)cn3)cs2)CO1 [PF-06751979],CSF Aβ1–38 percent change from baseline to Day 15 (2-sided 80% CI),"CSF Aβ fragments; 50 mg QD 14 days, B8271001","–58.4 (–61.34, –55.28) %"
same,CSF Aβ1–40 percent change from baseline to Day 15 (2-sided 80% CI),"CSF Aβ fragments; 50 mg QD 14 days, B8271001","–70.2 (–74.20, –65.52) %"
same,CSF Aβ1–40 placebo-adjusted percent change from baseline to Day 15 (2-sided 80% CI),"CSF Aβ fragments; 50 mg QD 14 days, B8271001","–68.1 (–75.87, –57.86) %"
same,CSF Aβ1–42 percent change from baseline to Day 15 (2-sided 80% CI),"CSF Aβ fragments; 50 mg QD 14 days, B8271001","–71.9 (–74.97, –68.57) %"
same,CSF Aβ total percent change from baseline to Day 15 (2-sided 80% CI),"CSF Aβ fragments; 50 mg QD 14 days, B8271001","–64.0 (–66.62, –61.25) %"
same,CSF Aβx-38 percent change from baseline to Day 15 (2-sided 80% CI),"CSF Aβ fragments; 50 mg QD 14 days, B8271001","–60.2 (–63.42, –56.67) %"
same,CSF Aβx-40 percent change from baseline to Day 15 (2-sided 80% CI),"CSF Aβ fragments; 50 mg QD 14 days, B8271001","–60.4 (–63.71, –56.76) %"
same,CSF Aβx-42 percent change from baseline to Day 15 (2-sided 80% CI),"CSF Aβ fragments; 50 mg QD 14 days, B8271001","–64.3 (–67.21, –61.11) %"
same,CSF sAβPPα percent change from baseline to Day 15 (2-sided 80% CI),"CSF Aβ fragments; 50 mg QD 14 days, B8271001","48.4 (38.56, 58.98) %"
same,CSF sAβPPβ percent change from baseline to Day 15 (2-sided 80% CI),"CSF Aβ fragments; 50 mg QD 14 days, B8271001","–70.6 (–72.23, –68.93) %"
same,CSF Aβ1–38 percent change from baseline to Day 15 (2-sided 80% CI),"CSF Aβ fragments; 125 mg QD 14 days, B8271004","–80.3 (–81.51, –79.06) %"
same,CSF Aβ1–40 percent change from baseline to Day 15 (2-sided 80% CI),"CSF Aβ fragments; 125 mg QD 14 days, B8271004","–85.5 (–86.45, –84.38) %"
same,CSF Aβ1–40 placebo-adjusted percent change from baseline to Day 15 (2-sided 80% CI),"CSF Aβ fragments; 125 mg QD 14 days, B8271004","–83.8 (–85.65, –81.78) %"
same,CSF Aβ1–42 percent change from baseline to Day 15 (2-sided 80% CI),"CSF Aβ fragments; 125 mg QD 14 days, B8271004","–86.4 (–87.40, –85.28) %"
same,CSF Aβ total percent change from baseline to Day 15 (2-sided 80% CI),"CSF Aβ fragments; 125 mg QD 14 days, B8271004","–80.1 (–81.01, –79.18) %"
same,CSF Aβx-38 percent change from baseline to Day 15 (2-sided 80% CI),"CSF Aβ fragments; 125 mg QD 14 days, B8271004","–82.0 (–83.18, –80.74) %"
same,CSF Aβx-40 percent change from baseline to Day 15 (2-sided 80% CI),"CSF Aβ fragments; 125 mg QD 14 days, B8271004","–81.0 (–82.16, –79.76) %"
same,CSF Aβx-42 percent change from baseline to Day 15 (2-sided 80% CI),"CSF Aβ fragments; 125 mg QD 14 days, B8271004","–81.9 (–82.76, –80.91) %"
same,CSF sAβPPα percent change from baseline to Day 15 (2-sided 80% CI),"CSF Aβ fragments; 125 mg QD 14 days, B8271004","58.7 (48.89, 69.05) %"
same,CSF sAβPPβ percent change from baseline to Day 15 (2-sided 80% CI),"CSF Aβ fragments; 125 mg QD 14 days, B8271004","–81.3 (–82.21, –80.27) %"
same,CSF Aβ1–38 percent change from baseline to Day 15 (2-sided 80% CI),"CSF Aβ fragments; 275 mg QD 14 days, B8271004","–87.9 (–88.82, –86.98) %"
same,CSF Aβ1–40 percent change from baseline to Day 15 (2-sided 80% CI),"CSF Aβ fragments; 275 mg QD 14 days, B8271004","–92.9 (–93.54, –92.25) %"
same,CSF Aβ1–40 placebo-adjusted percent change from baseline to Day 15 (2-sided 80% CI),"CSF Aβ fragments; 275 mg QD 14 days, B8271004","–92.1 (–93.15, –90.98) %"
same,CSF Aβ1–42 percent change from baseline to Day 15 (2-sided 80% CI),"CSF Aβ fragments; 275 mg QD 14 days, B8271004","–93.6 (–94.22, –92.93) %"
same,CSF Aβ total percent change from baseline to Day 15 (2-sided 80% CI),"CSF Aβ fragments; 275 mg QD 14 days, B8271004","–86.5 (–87.26, –85.74) %"
same,CSF Aβx-38 percent change from baseline to Day 15 (2-sided 80% CI),"CSF Aβ fragments; 275 mg QD 14 days, B8271004","–90.1 (–90.91, –89.23) %"
same,CSF Aβx-40 percent change from baseline to Day 15 (2-sided 80% CI),"CSF Aβ fragments; 275 mg QD 14 days, B8271004","–87.6 (–88.55, –86.62) %"
same,CSF Aβx-42 percent change from baseline to Day 15 (2-sided 80% CI),"CSF Aβ fragments; 275 mg QD 14 days, B8271004","–86.6 (–87.43, –85.76) %"
same,CSF sAβPPα percent change from baseline to Day 15 (2-sided 80% CI),"CSF Aβ fragments; 275 mg QD 14 days, B8271004","81.7 (67.79, 96.85) %"
same,CSF sAβPPβ percent change from baseline to Day 15 (2-sided 80% CI),"CSF Aβ fragments; 275 mg QD 14 days, B8271004","–84.3 (–85.28, –83.26) %"
same,Maximum observed (placebo-adjusted) reduction in CSF Aβ1–42,"CSF Aβ fragments; 275 mg QD, 24 h after Day 14 dose",~93% and 92.9%
same,"Maximum observed placebo-adjusted reduction in plasma Aβ1–40, multiple doses",plasma Aβ fragments,88.3%
same,Predicted average reduction of CSF Aβ1–40 and Aβ1–42 at steady state,CSF Aβ1–40 and Aβ1–42; 30 mg QD,approximately 60%
same,Predicted average reduction of CSF Aβ1–40 and Aβ1–42 at steady state,CSF Aβ1–40 and Aβ1–42; 75 mg QD,~80%
same,Predicted average reduction of CSF Aβ1–40 and Aβ1–42 at steady state,CSF Aβ1–40 and Aβ1–42; 110 mg QD,~85%
same,Selectivity for BACE1 over BACE2,BACE1 over BACE 2,6.4 fold
same,Selectivity over Cathepsin D,Cathepsin D (Cat D),~2500 fold
same,Hair color (pigmentation) change,pigmented C57BL/6J mice,not observed; also recorded: did not reveal pigmentation changes
same,Hair color (pigmentation) change,dogs,did not reveal any evidence of hair color change; also recorded: did not reveal pigmentation changes
same,hERG inhibition,hERG,weak hERG inhibition
same,CYP3A4/5 inhibition,CYP3A4/5,weak metabolism-dependent inhibitor
